Laboratory results from ChEMBL document CHEMBL5385966, “Synthesis and biological evaluation of new naphthalimide-thiourea derivatives as potent antimicrobial agents active against multidrug-resistant Staphylococcus aureus and Mycobacterium tuberculosis” (RSC Med Chem, 2024).
Values after ≈ are worked out from the molar mass of the structure shown. Active and inactive are the calls of the source. No cut-off for these calls is given here.

Key:
Staphylococcus aureus [1] = assay: Antimicrobial activity against methicillin-resistant Staphylococcus aureus Newman assessed as microbial growth inhibition; type: functional
Staphylococcus aureus [2] = assay: Antimicrobial activity against Staphylococcus aureus assessed as microbial growth inhibition; type: functional
Staphylococcus aureus [3] = assay: Antibacterial activity against methicillin/ceftriaxone/meropenem-resistant Staphylococcus aureus NRS10192 clinical isolate assessed as bacterial growth inhibition incubated for 16 to 18 hrs by CLSI based antibiotic susceptibility testing method; type: functional; conditions: time 16-18 hrs
Method in brief: (§1)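 Broth microdilution in cation-adjusted Mueller-Hinton broth. Compounds were tested at […], with levofloxacin as reference and medium-only controls. Plates were incubated at 37 °C for 16-18 h. MIC was the lowest concentration with no visible growth; three independent determinations, each in duplicate.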

Staphylococcus aureus [4] = assay: Antibacterial activity against methicillin/ceftriaxone/meropenem-resistant Staphylococcus aureus NRS10129 clinical isolate assessed as bacterial growth inhibition incubated for 16 to 18 hrs by CLSI based antibiotic susceptibility testing method; type: functional; conditions: time 16-18 hrs; method in brief: as §1
Staphylococcus aureus [5] = assay: Antibacterial activity against methicillin/ceftriaxone/meropenem/vancomycin/teicoplanin-resistant Staphylococcus aureus VRS4 clinical isolate assessed as bacterial growth inhibition incubated for 16 to 18 hrs by CLSI based antibiotic susceptibility testing method; type: functional; conditions: time 16-18 hrs; method in brief: as §1
Staphylococcus aureus [6] = assay: Bactericidal activity against Staphylococcus aureus ATCC 29213 assessed as reduction in remnant bacterial cells measured for 24 hrs by time-kill assay; type: functional, organism-based
Method in brief: (§2)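 Time-kill assay: S. aureus ATCC 29213 at ~10⁶ cfu/mL in MHB, exposed to 1X and 10X MIC at 37 °C, in triplicate. Samples taken at 0, 1, 6 and 24 h were serially diluted in PBS and plated on TSA for 18-20 h at 37 °C. Surviving cfu/mL were counted against untreated controls.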

[7] = system: Mycobacterium tuberculosis; assay: Antimycobacterial activity against Mycobacterium tuberculosis H37Rv ATCC 27294 assessed as bacterial growth inhibition incubated for 7 days by resazurin dye based broth microdilution method; type: functional; conditions: H37Rv ATCC 27294, 168 h, time 7 day
Method in brief: (§3)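 Broth microdilution in Middlebrook 7H9 with 10% ADC-Tween-80 (0.2% glycerol, 0.05% Tween-80), inoculum ~10⁶ cfu/mL. Compounds came from 10 mg/mL DMSO stocks and were tested as two-fold serial dilutions at 37 °C, 7 days for M. tuberculosis H37Rv and 72 h for NTM. Growth was read visually with PrestoBlue resazurin dye; MIC was the lowest concentration preventing growth. Triplicate determinations, each in duplicate.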

[8] = Selectivity index, ratio of CC50 for African green monkey Vero cells to MIC for Staphylococcus aureus ATCC 29213; type: toxicity, cell-based; conditions: read-out: Selectivity Index
Pseudomonas aeruginosa = assay: Antibacterial activity against Pseudomonas aeruginosa ATCC 27853 assessed as bacterial growth inhibition incubated for 16 to 18 hrs by CLSI based antibiotic susceptibility testing method; type: functional, organism-based; conditions: time 16-18 hrs; method in brief: as §1
Acinetobacter baumannii = assay: Antibacterial activity against Acinetobacter baumannii BAA 1605 assessed as bacterial growth inhibition incubated for 16 to 18 hrs by CLSI based antibiotic susceptibility testing method; type: functional, organism-based; conditions: time 16-18 hrs; method in brief: as §1
Staphylococcus aureus [9] = assay: Antibacterial activity against methicillin/ceftriaxone/meropenem-resistant Staphylococcus aureus NRS10198 clinical isolate assessed as bacterial growth inhibition incubated for 16 to 18 hrs by CLSI based antibiotic susceptibility testing method; type: functional; conditions: time 16-18 hrs; method in brief: as §1
Staphylococcus aureus [10] = assay: Antibacterial activity against methicillin/ceftriaxone/meropenem-resistant Staphylococcus aureus NRS10193 clinical isolate assessed as bacterial growth inhibition incubated for 16 to 18 hrs by CLSI based antibiotic susceptibility testing method; type: functional; conditions: time 16-18 hrs; method in brief: as §1
Staphylococcus aureus [11] = assay: Antibacterial activity against methicillin/ceftriaxone/meropenem-resistant Staphylococcus aureus NRS10191 clinical isolate assessed as bacterial growth inhibition incubated for 16 to 18 hrs by CLSI based antibiotic susceptibility testing method; type: functional; conditions: time 16-18 hrs; method in brief: as §1
[12] = Cytotoxicity against African green monkey Vero cells by MTT assay; type: toxicity, cell-based; conditions: chlorocebus sabaeus
Method in brief: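 Vero cells were seeded at ~10³ per well at 37 °C, 5% CO2. After 24 h, compounds were added at 5-100 mg/L for 72 h. […] was added for 4 h, formazan was dissolved in DMSO and read at 540 nm. CC50 was taken as the lowest concentration reducing viability by 50%; doxorubicin was the positive control; triplicate.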

Staphylococcus aureus [13] = assay: Antibacterial activity against methicillin/ceftriaxone/meropenem-resistant Staphylococcus aureus NRS10186 clinical isolate assessed as bacterial growth inhibition incubated for 16 to 18 hrs by CLSI based antibiotic susceptibility testing method; type: functional; conditions: time 16-18 hrs; method in brief: as §1
Escherichia coli = assay: Antibacterial activity against Escherichia coli ATCC 25922 assessed as bacterial growth inhibition incubated for 16 to 18 hrs by CLSI based antibiotic susceptibility testing method; type: functional, organism-based; conditions: time 16-18 hrs; method in brief: as §1
Staphylococcus aureus [14] = assay: Antibacterial activity against methicillin/ceftriaxone/meropenem/gentamycin/vancomycin/teicoplanin-resistant Staphylococcus aureus VRS1 clinical isolate assessed as bacterial growth inhibition incubated for 16 to 18 hrs by CLSI based antibiotic susceptibility testing method; type: functional; conditions: time 16-18 hrs; method in brief: as §1
Klebsiella pneumoniae = assay: Antibacterial activity against Klebsiella pneumoniae BAA 1705 assessed as bacterial growth inhibition incubated for 16 to 18 hrs by CLSI based antibiotic susceptibility testing method; type: functional, organism-based; conditions: time 16-18 hrs; method in brief: as §1
Staphylococcus aureus [15] = assay: Antibacterial activity against methicillin-sensitive Staphylococcus aureus ATCC 29213 clinical isolate assessed as bacterial growth inhibition incubated for 16 to 18 hrs by CLSI based antibiotic susceptibility testing method; type: functional; conditions: time 16-18 hrs; method in brief: as §1
Mycobacteroides chelonae = assay: Antimycobacterial activity against Mycobacteroides chelonae ATCC 35752 assessed as bacterial growth inhibition incubated for 72 hrs by resazurin dye based broth microdilution method; type: functional, organism-based; method in brief: as §3
Staphylococcus aureus [16] = assay: Antibacterial activity against methicillin/ceftriaxone-resistant Staphylococcus aureus NRS10194 clinical isolate assessed as bacterial growth inhibition incubated for 16 to 18 hrs by CLSI based antibiotic susceptibility testing method; type: functional; conditions: time 16-18 hrs; method in brief: as §1
Staphylococcus aureus [17] = assay: Antibacterial activity against Staphylococcus aureus ATCC 29213 assessed as bacterial growth inhibition incubated for 16 to 18 hrs by CLSI based antibiotic susceptibility testing method; type: functional; conditions: time 16-18 hrs; method in brief: as §1
Staphylococcus aureus [18] = assay: Antibacterial activity against methicillin/ceftriaxone/meropenem/gentamycin/linezolid-resistant Staphylococcus aureus NRS10100 clinical isolate assessed as bacterial growth inhibition incubated for 16 to 18 hrs by CLSI based antibiotic susceptibility testing method; type: functional; conditions: time 16-18 hrs; method in brief: as §1
Staphylococcus aureus [19] = assay: Antibacterial activity against methicillin/ceftriaxone/meropenem/gentamycin/linezolid-resistant Staphylococcus aureus NRS10119 clinical isolate assessed as bacterial growth inhibition incubated for 16 to 18 hrs by CLSI based antibiotic susceptibility testing method; type: functional; conditions: time 16-18 hrs; method in brief: as §1
Staphylococcus aureus [20] = assay: Bactericidal activity against Staphylococcus aureus ATCC 29213 assessed as reduction in remnant bacterial cells at 10 times MIC measured for 24 hrs by time-kill assay; type: functional; method in brief: as §2
Staphylococcus aureus [21] = assay: Antibacterial activity against methicillin/ceftriaxone/meropenem/vancomycin/teicoplanin-resistant Staphylococcus aureus VRS12 clinical isolate assessed as bacterial growth inhibition incubated for 16 to 18 hrs by CLSI based antibiotic susceptibility testing method; type: functional; conditions: time 16-18 hrs; method in brief: as §1
[22] = system: Mycolicibacterium fortuitum; assay: Antimycobacterial activity against Mycobacterium fortuitum ATCC 6841 assessed as bacterial growth inhibition incubated for 72 hrs by resazurin dye based broth microdilution method; type: functional, organism-based; method in brief: as §3
[23] = system: Mycobacteroides abscessus; assay: Antimycobacterial activity against Mycobacterium abscessus ATCC 19977 assessed as bacterial growth inhibition incubated for 72 hrs by resazurin dye based broth microdilution method; type: functional, organism-based; method in brief: as §3

Row | Structure (SMILES) | MIC (Staphylococcus aureus [3]) [µg/mL] | MIC (Staphylococcus aureus [4]) [µg/mL] | MIC (Staphylococcus aureus [5]) [µg/mL] | Activity (Staphylococcus aureus [6]) | MIC [7] [µg/mL] | selectivity ratio [8] | growth inhibition (GI) (Pseudomonas aeruginosa) | growth inhibition (GI) (Acinetobacter baumannii) | MIC (Staphylococcus aureus [9]) [µg/mL] | MIC (Staphylococcus aureus [10]) [µg/mL] | MIC (Staphylococcus aureus [11]) [µg/mL] | CC50 [12] [µg/mL] | MIC (Staphylococcus aureus [13]) [µg/mL] | growth inhibition (GI) (Escherichia coli) | MIC (Staphylococcus aureus [14]) [µg/mL] | growth inhibition (GI) (Klebsiella pneumoniae) | MIC (Staphylococcus aureus [15]) [µg/mL] | growth inhibition (GI) (Mycobacteroides chelonae) | MIC (Staphylococcus aureus [16]) [µg/mL] | MIC (Staphylococcus aureus [17]) [µg/mL] | further results
1 | S=C(Nc1ccc(Cl)cc1)n1ccc(OCc2ccccc2)n1 | – | – | – | – | – | – | – | – | – | – | – | – | – | – | – | – | – | – | – | – | MIC (Staphylococcus aureus [1]): 0.15 µM (≈ 0.0516 µg/mL)
2 | COc1ccc(-c2csc(NC(=S)N[C@@H]3O[C@H](COC(C)=O)[C@@H](OC(C)=O)[C@H](OC(C)=O)[C@H]3OC(C)=O)n2)cc1[N+](=O)[O-] | – | – | – | – | – | – | – | – | – | – | – | – | – | – | – | – | – | – | – | – | MIC (Staphylococcus aureus [2]): 0.78 µg/mL (≈ 1.22 µM)
3 | O=C1c2cccc3cccc(c23)C(=O)N1CCN1CCN(C(=S)NC2CCCCC2)CC1 | 0.25 (≈ 0.555 µM) | 0.25 (≈ 0.555 µM) | 0.25 (≈ 0.555 µM) | Dose-Dependent Effect | 4 (≈ 8.88 µM) | > 160 | inactive | inactive | 0.25 (≈ 0.555 µM) | 0.25 (≈ 0.555 µM) | 0.25 (≈ 0.555 µM) | > 20 | 0.25 (≈ 0.555 µM) | inactive | 0.25 (≈ 0.555 µM) | inactive | 0.25 (≈ 0.555 µM) | inactive | 0.25 (≈ 0.555 µM) | 0.125 (≈ 0.277 µM) | MIC (Staphylococcus aureus [18]): 0.25 µg/mL (≈ 0.555 µM); MIC (Staphylococcus aureus [19]): 0.25 µg/mL (≈ 0.555 µM); Activity (Staphylococcus aureus [20]): ~5 log10CFU/ml; MIC (Staphylococcus aureus [21]): 0.5 µg/mL (≈ 1.11 µM); growth inhibition (GI) [22]: inactive; growth inhibition (GI) [23]: inactive
4 | O=C1c2cccc3cccc(c23)C(=O)N1CCN1CCN(C(=S)NC2CCCC2)CC1 | 0.125 (≈ 0.286 µM) | 0.25 (≈ 0.573 µM) | 0.125 (≈ 0.286 µM) | Dose-Dependent Effect | 2 (≈ 4.58 µM) | > 160 | inactive | inactive | 0.125 (≈ 0.286 µM) | 0.125 (≈ 0.286 µM) | 0.125 (≈ 0.286 µM) | > 20 | 0.25 (≈ 0.573 µM) | inactive | 0.125 (≈ 0.286 µM) | inactive | 0.125 (≈ 0.286 µM) | inactive | 0.125 (≈ 0.286 µM) | 0.125 (≈ 0.286 µM) | MIC (Staphylococcus aureus [18]): 0.25 µg/mL (≈ 0.573 µM); MIC (Staphylococcus aureus [19]): 0.125 µg/mL (≈ 0.286 µM); Activity (Staphylococcus aureus [20]): ~5 log10CFU/ml; MIC (Staphylococcus aureus [21]): 0.25 µg/mL (≈ 0.573 µM); growth inhibition (GI) [22]: inactive; growth inhibition (GI) [23]: inactive
5 | O=C1c2cccc3cccc(c23)C(=O)N1CCN1CCN(C(=S)NC2CCCCCC2)CC1 | 0.5 (≈ 1.08 µM) | 0.5 (≈ 1.08 µM) | 0.5 (≈ 1.08 µM) | Dose-Dependent Effect | > 64 | > 80 | inactive | inactive | 1 (≈ 2.15 µM) | 1 (≈ 2.15 µM) | 1 (≈ 2.15 µM) | > 20 | 1 (≈ 2.15 µM) | inactive | 1 (≈ 2.15 µM) | inactive | 0.5 (≈ 1.08 µM) | inactive | 0.5 (≈ 1.08 µM) | 0.25 (≈ 0.538 µM) | MIC (Staphylococcus aureus [18]): 0.5 µg/mL (≈ 1.08 µM); MIC (Staphylococcus aureus [19]): 1 µg/mL (≈ 2.15 µM); Activity (Staphylococcus aureus [20]): ~5 log10CFU/ml; MIC (Staphylococcus aureus [21]): 1 µg/mL (≈ 2.15 µM); growth inhibition (GI) [22]: inactive; growth inhibition (GI) [23]: inactive
